Measured values: ChEMBL document CHEMBL3244354, “Syntheses and biological activities of 7 beta-methyl steroids” (J Med Chem, 1979)
Calls of active or inactive are those of the source. The calls are words filed in the database; no cut-off is given here.

Assays:
Rattus norvegicus [1] = assay: Androgenic activity in castrate rat assessed as ventrol prostate weight at 3 mg, sc qd for 7 days by autopsy analysis (reference value: 17.5 +/- 0.41 mg); type: functional, Prostate gland
Rattus norvegicus [2] = assay: Androgenic activity in castrate rat assessed as seminal vesicle weight at 3 mg, sc qd for 7 days by autopsy analysis (reference value: 13.6 +/- 0.19 mg); type: functional
Rattus norvegicus [3] = assay: Myotrophic activity in castrate rat assessed as levator ani weight at 3 mg, sc qd for 7 days by autopsy analysis (reference value: 23.6 +/- 1.08 mg); type: functional
Rattus norvegicus [4] = assay: Androgenic activity in castrate rat assessed as change in body weight at 3 mg, sc qd for 7 days by autopsy analysis (reference value: 88 gram); type: functional
13762 [5] = assay: Antitumor activity against rat 13762 cells allografted in Fischer 344 rat assessed as host survival at 10 mg/kg, ip qd for 20 days; type: functional, organism-based; design: dose 10 mg/kg
How it was run: (§1)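 Female Fischer 344 rats, about 40 days old, received subcutaneous right-side grafts of 13762 mammary adenocarcinoma on day 0. From day 1 they got test compound in sesame oil ip daily for 20 days at 10 or 100 (mg/kg)/day. Vehicle controls got 0.5 mL/day. Endpoints were survivors/treated and FBW (minus tumor)/IBW. Tumor weight, final tumor size (length + width/2), and organ weights per 100 g were reported as % control.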

13762 [6] = assay: Antitumor activity against rat 13762 cells allografted in Fischer 344 rat assessed as tumor weight at 100 mg/kg, ip qd for 20 days relative to control; type: functional; details: route intraperitoneal; how it was run: as §1
Rattus norvegicus [7] = assay: Toxicity in rat 13762 cells allografted in Fischer 344 rat assessed as ratio of final body weight to initial body weight at 10 mg/kg, ip qd for 20 days; type: organism-based; design: dose 10 mg/kg, route intraperitoneal; details: in vivo, 480 h; how it was run: as §1
13762 [8] = assay: Antitumor activity against rat 13762 cells allografted in Fischer 344 rat assessed as tumor weight at 10 mg/kg, ip qd for 20 days relative to control; type: functional; details: route intraperitoneal; how it was run: as §1
13762 [9] = assay: Antitumor activity against rat 13762 cells allografted in Fischer 344 rat assessed as final tumor size at 10 mg/kg, ip qd for 20 days relative to control; type: functional; details: route intraperitoneal; how it was run: as §1
Rattus norvegicus [10] = assay: Effect on ovarian weight in rat 13762 cells allografted Fischer 344 rat at 10 mg/kg, ip qd for 20 days relative to control; type: functional; details: route intraperitoneal; how it was run: as §1
Rattus norvegicus [11] = assay: Effect on uterine weight in rat 13762 cells allografted Fischer 344 rat at 10 mg/kg, ip qd for 20 days relative to control; type: functional; details: route intraperitoneal; how it was run: as §1
Rattus norvegicus [12] = assay: Effect on spleen weight in rat 13762 cells allografted Fischer 344 rat at 10 mg/kg, ip qd for 20 days relative to control; type: functional; details: route intraperitoneal; how it was run: as §1
Rattus norvegicus [13] = assay: Effect on adrenal weight in rat 13762 cells allografted Fischer 344 rat at 10 mg/kg, ip qd for 20 days relative to control; type: functional; details: route intraperitoneal; how it was run: as §1
Rattus norvegicus [14] = assay: Effect on thymus weight in rat 13762 cells allografted Fischer 344 rat at 10 mg/kg, ip qd for 20 days relative to control; type: functional; details: route intraperitoneal; how it was run: as §1
13762 [15] = assay: Antitumor activity against rat 13762 cells allografted in Fischer 344 rat assessed as host survival at 100 mg/kg, ip qd for 20 days; type: functional, organism-based; design: dose 100 mg/kg; how it was run: as §1
Rattus norvegicus [16] = assay: Toxicity in rat 13762 cells allografted in Fischer 344 rat assessed as ratio of final body weight to initial body weight at 100 mg/kg, ip qd for 20 days; type: organism-based; design: dose 100 mg/kg, route intraperitoneal; details: in vivo, 480 h; how it was run: as §1
Rattus norvegicus [17] = assay: Effect on ovarian weight in rat 13762 cells allografted Fischer 344 rat at 100 mg/kg, ip qd for 20 days relative to control; type: functional; details: route intraperitoneal; how it was run: as §1
Rattus norvegicus [18] = assay: Effect on uterine weight in rat 13762 cells allografted Fischer 344 rat at 100 mg/kg, ip qd for 20 days relative to control; type: functional; details: route intraperitoneal; how it was run: as §1
Rattus norvegicus [19] = assay: Effect on spleen weight in rat 13762 cells allografted Fischer 344 rat at 100 mg/kg, ip qd for 20 days relative to control; type: functional; details: route intraperitoneal; how it was run: as §1
Rattus norvegicus [20] = assay: Effect on adrenal weight in rat 13762 cells allografted Fischer 344 rat at 100 mg/kg, ip qd for 20 days relative to control; type: functional; details: route intraperitoneal; how it was run: as §1
Rattus norvegicus [21] = assay: Effect on thymus weight in rat 13762 cells allografted Fischer 344 rat at 100 mg/kg, ip qd for 20 days relative to control; type: functional; details: route intraperitoneal; how it was run: as §1
Rattus norvegicus [22] = assay: Effect on pituitary weight in rat 13762 cells allografted Fischer 344 rat at 100 mg/kg, ip qd for 20 days relative to control; type: functional, Pituitary gland cell; details: route intraperitoneal; how it was run: as §1

SMILES | Activity (Rattus norvegicus [1]) [mg] | Activity (Rattus norvegicus [2]) [mg] | Activity (Rattus norvegicus [3]) [mg] | Activity (Rattus norvegicus [4]) [g] | Activity 13762 [6] [%] | Activity 13762 [15] | Ratio (Rattus norvegicus [16]) | Activity (Rattus norvegicus [17]) [%] | Activity (Rattus norvegicus [18]) [%] | Activity (Rattus norvegicus [19]) [%] | Activity (Rattus norvegicus [20]) [%] | Activity (Rattus norvegicus [21]) [%] | Activity (Rattus norvegicus [22]) [%] | also measured
CC(=O)O[C@H]1CC[C@H]2[C@@H]3[C@@H](C)C[C@H]4CC(=O)CC[C@]4(C)[C@H]3CC[C@]12C | 81.4 | 45.8 | 63.3 | 90 | 132 | Active | 1.81 | 62 | 151 | 108 | 68 | 48 | 56 | Activity 13762 [5]: Active; Ratio (Rattus norvegicus [7]): 1.58; Activity 13762 [8]: 84%; Activity 13762 [9]: 90%; Activity (Rattus norvegicus [10]): 77%; Activity (Rattus norvegicus [11]): 143%; Activity (Rattus norvegicus [12]): 77%; Activity (Rattus norvegicus [13]): 68%; Activity (Rattus norvegicus [14]): 71%
C[C@H]1CC2=CC(=O)CC[C@]2(C)[C@H]2CC[C@@]3(C)[C@@H](CC[C@]3(C)O)[C@H]12 [CALUSTERONE] | – | – | – | – | 123 | Active | 1.64 | 60 | 148 | 115 | 73 | 57 | 80 | –
C[C@H]1CC2=CC(=O)CC[C@]2(C)[C@H]2CC[C@]3(C)[C@@H](O)CC[C@H]3[C@H]12 | – | – | – | – | 103 | Active | 1.58 | 72 | 202 | 108 | 70 | 47 | 73 | –
CCC(=O)O[C@H]1CC[C@H]2[C@@H]3CCC4=CC(=O)CC[C@]4(C)[C@H]3CC[C@]12C [TESTOSTERONE PROPIONATE] | 126 | 65.9 | 68.2 | 98 | – | – | – | – | – | – | – | – | – | –
CC(=O)O[C@H]1CC[C@H]2[C@@H]3CC[C@H]4CSC[C@]4(C)[C@H]3CC[C@]12C | 61.9 | 48.6 | 65.2 | 95 | – | – | – | – | – | – | – | – | – | –
CC(=O)O[C@H]1CC[C@H]2[C@@H]3[C@@H](C)C[C@H]4CSC[C@]4(C)[C@H]3CC[C@]12C | 18.6 | 11.8 | 25.7 | 90 | 133 | Active | 1.55 | 87 | 128 | 145 | 87 | 79 | 90 | Activity 13762 [5]: Active; Ratio (Rattus norvegicus [7]): 1.5; Activity 13762 [8]: 85%; Activity 13762 [9]: 85%; Activity (Rattus norvegicus [10]): 105%; Activity (Rattus norvegicus [11]): 124%; Activity (Rattus norvegicus [12]): 81%; Activity (Rattus norvegicus [13]): 101%; Activity (Rattus norvegicus [14]): 125%
CC(=O)O[C@H]1CC[C@H]2[C@@H]3CCC4=CC(=O)CC[C@]4(C)[C@H]3CC[C@]12C | – | – | – | – | 123 | Active | 1.68 | 65 | 179 | 100 | 88 | 31 | 71 | –
